Assay results: the array DNA melting data of Ke et al. (doi:10.1101/2024.01.08.574731)

Key:
[1] = folding enthalpy; higher = less favourable; fluorescence melt of hairpins on a sequencing array, two-state fit; settings: sodium 0.088 M
Summary of the method: (§1)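 Folding enthalpy and melting temperature were estimated with bootstrapped two-state fits and combined across four replicates by inverse-variance weighting, with fitted temperatures raised by 9.35 °C to match UV melts. The data were Cy3 fluorescence of library hairpins, with annealed Cy3 and quencher oligos, on a sequenced MiSeq flow cell in 50 mM Na-HEPES pH 8.0, 25 mM NaCl, imaged in 2.5 °C steps up to 60 °C and normalised to pre-quench Cy3 and control constructs.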

[2] = melting temperature; fluorescence melt of hairpins on a sequencing array, two-state fit, raised by 9.35 °C to match UV melts; settings: sodium 0.088 M
Summary of the method: as §1

GTACCCACGAAAGTGTAC (((..(((....))))))
folding enthalpy [1]: -11.5 kcal/mol | Tm [2]: 26.2 °C

GTACCCGAAAGGGCTAC ((((((....))).)))
folding enthalpy [1]: -15.3 kcal/mol | Tm [2]: 40.2 °C

GTACCCGAAAGGGCTTAC ((((((....)))..)))
folding enthalpy [1]: -11.2 kcal/mol | Tm [2]: 27.1 °C

GTACCCGAAAGGGGTAC ((((((....))).)))
folding enthalpy [1]: -27.8 kcal/mol | Tm [2]: 59.2 °C

GTACCCGGAAACGGATAC (((.(((....))).)))
folding enthalpy [1]: -24.3 kcal/mol | Tm [2]: 42.2 °C

GTACCGAAAGGTAC (((((....)))))
folding enthalpy [1]: -27 kcal/mol | Tm [2]: 65.9 °C

GTACCGCGAAAGCGATAC (((.(((....))).)))
folding enthalpy [1]: -23.6 kcal/mol | Tm [2]: 48.5 °C

GTACCGCGAAAGCGCTAC (((.(((....))).)))
folding enthalpy [1]: -12.2 kcal/mol | Tm [2]: 35.9 °C

GTACCTCGAAAGAGATAC (((.(((....))).)))
folding enthalpy [1]: -28.3 kcal/mol | Tm [2]: 38.7 °C

GTACCTCGAAAGAGCTAC (((.(((....))).)))
folding enthalpy [1]: -11.1 kcal/mol | Tm [2]: 30.2 °C

GTACCTCGAAAGAGTAC (((.(((....))))))
folding enthalpy [1]: -20.8 kcal/mol | Tm [2]: 42.5 °C

GTACGACGAAAGTCCTAC (((.(((....))).)))
folding enthalpy [1]: -13.2 kcal/mol | Tm [2]: 31.9 °C

GTACGAGCGAAAGCTTAC (((..(((....))))))
folding enthalpy [1]: -8.2 kcal/mol | Tm [2]: 22.6 °C

GTACGAGGAAACTTGTGC (.((.((....)).)).)
folding enthalpy [1]: -16.8 kcal/mol | Tm [2]: 33 °C

GTACGCCGAAAGGCCTAC (((.(((....))).)))
folding enthalpy [1]: -10.9 kcal/mol | Tm [2]: 39.2 °C

GTACGCCGAAAGGCTTAC (((.(((....))).)))
folding enthalpy [1]: -21.5 kcal/mol | Tm [2]: 46.3 °C

GTACGCGAAAGCGGCTAC ((((((....)))..)))
folding enthalpy [1]: -10.4 kcal/mol | Tm [2]: 42.1 °C

GTACGCGAAAGCGGTAC ((((((....))).)))
folding enthalpy [1]: -16.6 kcal/mol | Tm [2]: 56.5 °C

GTACGCGAAAGCGTTAC ((((((....))).)))
folding enthalpy [1]: -11 kcal/mol | Tm [2]: 46.8 °C

GTACGCGAAAGCGTTTAC ((((((....)))..)))
folding enthalpy [1]: -7.31 kcal/mol | Tm [2]: 29.1 °C

GTACGCGCGAAAGCGTAC (((..(((....))))))
folding enthalpy [1]: -20.2 kcal/mol | Tm [2]: 61.3 °C

GTACGCGGAAACGTGTGC (.((.((....)).)).)
folding enthalpy [1]: -20.8 kcal/mol | Tm [2]: 46.2 °C

GTACGGGGAAACCCACAC ((..(((....)))..))
folding enthalpy [1]: -16.3 kcal/mol | Tm [2]: 30.4 °C

GTACGGGGAAACTCGTAC (((((.(....).)))))
folding enthalpy [1]: -35.4 kcal/mol | Tm [2]: 50.7 °C

GTACGTCGAAAGACCTAC (((.(((....))).)))
folding enthalpy [1]: -13.6 kcal/mol | Tm [2]: 34.3 °C

GTACGTCGAAAGACTTAC (((.(((....))).)))
folding enthalpy [1]: -25.7 kcal/mol | Tm [2]: 39.3 °C

GTACGTGCGAAAGCATAC (((..(((....))))))
folding enthalpy [1]: -10.3 kcal/mol | Tm [2]: 26.4 °C

GTACGTGGAAACACGCAC ((.((((....)))).))
folding enthalpy [1]: -17.2 kcal/mol | Tm [2]: 47.3 °C

GTACTAGGAAACTAGCAC ((.((((....)))).))
folding enthalpy [1]: -22.1 kcal/mol | Tm [2]: 32.2 °C

GTACTCGAAAGAGAGTAC ((((((....)))..)))
folding enthalpy [1]: -29.4 kcal/mol | Tm [2]: 46.8 °C

GTACTCGAAAGAGATAC ((((((....))).)))
folding enthalpy [1]: -18 kcal/mol | Tm [2]: 34.5 °C

GTACTCGAAAGAGGCTAC ((((((....)))..)))
folding enthalpy [1]: -14.3 kcal/mol | Tm [2]: 37.4 °C

GTACTCGAAAGAGGTAC ((((((....))).)))
folding enthalpy [1]: -21.1 kcal/mol | Tm [2]: 42.7 °C

GTACTCGAAAGAGTAC ((((((....))))))
folding enthalpy [1]: -36.2 kcal/mol | Tm [2]: 61 °C

GTACTCGAAAGAGTCTAC ((((((....)))..)))
folding enthalpy [1]: -14.6 kcal/mol | Tm [2]: 35.5 °C

GTACTCGGAAACGAGTGC (.(((((....))))).)
folding enthalpy [1]: -41 kcal/mol | Tm [2]: 54.5 °C

GTACTGCGAAAGCACTAC (((.(((....))).)))
folding enthalpy [1]: -14.8 kcal/mol | Tm [2]: 28.8 °C

GTACTGGGAAACCAGCAC ((.((((....)))).))
folding enthalpy [1]: -20.4 kcal/mol | Tm [2]: 42.3 °C

GTACTTCCGAAAGGATAC (((..(((....))))))
folding enthalpy [1]: -10.3 kcal/mol | Tm [2]: 24.9 °C

GTACTTGGAAACAAGTAC (((((((....)))))))
folding enthalpy [1]: -33.5 kcal/mol | Tm [2]: 56 °C

GTAGAACGAAAGTTATAC (((.(((....))).)))
folding enthalpy [1]: -33.9 kcal/mol | Tm [2]: 44.1 °C

GTAGACACGAAAGTGTAC (((..(((....))))))
folding enthalpy [1]: -10.5 kcal/mol | Tm [2]: 32 °C

GTAGACGAAAGTCCATAC ((((((....)))..)))
folding enthalpy [1]: -10.2 kcal/mol | Tm [2]: 26 °C

GTAGACGAAAGTCTATAC ((((((....)))..)))
folding enthalpy [1]: -12.2 kcal/mol | Tm [2]: 42.6 °C

GTAGACGAAAGTCTTTAC ((((((....)))..)))
folding enthalpy [1]: -10.4 kcal/mol | Tm [2]: 29.3 °C
